Results published in ChEMBL document CHEMBL2346542, “Preliminary biological evaluation and mechanism of action studies of selected 2-arylindoles against glioblastoma” (Bioorg Med Chem, 2013).
pIC50: −log10 of the molar value. Activity calls are given as the source filed them. The calls are words filed in the database; no cut-off is given here.

Experiments:
U-87 MG [1] = experiment: Induction of oxidative stress in human U87MG cells assessed as increase in reactive oxygens species generation at 500 uM after 1 hr by H2DCFDA dye based flow cytometry; format: functional, cell-based; conditions: U-87MG ATCC
Procedure, shortened: (§1)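 Cells at 20,000/well in six-well plates, attached overnight. Loaded with 25 µM carboxy-H2DCFDA for 30 min at 37 °C in the dark, then given compound at 500 µM for 60 min. Positive control TBHP 100 µM. Washed in HBSS, trypsinized, resuspended in PBS, strained. Flow cytometry at FITC ex/em 488/519 nm. Vehicle ≤0.5% ethanol and DMSO.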

1321-N1 [2] = experiment: Induction of oxidative stress in human 1321N1 cells assessed as increase in reactive oxygens species generation at 500 uM after 1 hr by H2DCFDA dye based flow cytometry; format: functional, cell-based; procedure, shortened: as §1
[3] = Antiproliferative activity against human U87MG cells assessed as inhibition of cell growth after 48 hrs by MTS assay; format: functional, cell-based, U-87MG ATCC; conditions: for IC50: u-87mg atcc
Procedure, shortened: (§2)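 1321N1 grown in DMEM with 10% FBS and 2 mM L-glutamine; U87MG in EMEM with 10% FBS, 2 mM L-glutamine, 1 mM pyruvate and 1% NEAA; 37 °C, 5% CO2. Seeded overnight at 3500 (1321N1) or 4000 (U87MG) cells/200 μl, 50–60% confluent. Compound added in quadruplicate for 48 h. MTS reagent added for 60 min, A490 read. IC50 vs vehicle (≤0.5% ethanol or DMSO) by nonlinear regression.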

[4] = Antiproliferative activity against human 1321N1 cells assessed as inhibition of cell growth after 48 hrs by MTS assay; format: functional, cell-based; conditions: for IC50: 1321-n1; procedure, shortened: as §2
[5] = Antiproliferative activity against human U87MG cells assessed as inhibition of cell growth at 400 uM after 48 hrs by MTS assay; format: functional, U-87MG ATCC; conditions: U-87 MG, read-out: GI
[6] = Antiproliferative activity against human U251MG cells assessed as inhibition of cell growth after 72 hrs by MTT assay; format: functional, cell-based; conditions: U-251, 72 h
Procedure, shortened: (§3)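 Short-term GBM cultures derived from tumour biopsies, and U251MG, kept in Hams F10 with 10% foetal calf serum at 37 °C without CO2. Cells seeded at 10³ per well and grown 48 h. Then dosed at 0.01–1000 µM in quadruplicate, compound renewed every 24 h, followed by 24 h recovery in compound-free medium. MTT (1 mg/mL) added for 4 h, formazan dissolved in DMSO, OD570 read. IC50 from nonlinear regression vs untreated controls.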

[7] = Antiproliferative activity against human IN1760 cells assessed as inhibition of cell growth after 72 hrs by MTT assay; format: functional, cell-based; conditions: IN1760, 72 h; procedure, shortened: as §3
[8] = Antiproliferative activity against human IN1265 cells assessed as inhibition of cell growth after 72 hrs by MTT assay; format: functional, cell-based; procedure, shortened: as §3
[9] = Antiproliferative activity against human IN1472 cells assessed as inhibition of cell growth after 72 hrs by MTT assay; format: functional, cell-based; conditions: IN1472, 72 h; procedure, shortened: as §3
[10] = Antiproliferative activity against human IN859 cells assessed as inhibition of cell growth […] by MTS assay; format: functional, cell-based
U-87 MG [11] = experiment: Induction of autophagy in human U87MG cells assessed as acidic vesicular organelle formation at 500 uM after 1 hr by acridine orange based flow cytometry in presence of 5 mM, MA; format: functional, cell-based; conditions: U-87MG ATCC
Procedure, shortened: (§4)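 Acridine orange AVO assay as above: compound at 500 µM for 60 min, given together with 3-methyladenine 5 mM dissolved in medium. Then 3 µM acridine orange for 15 min at 37 °C, flow cytometry at ex/em 488/615 nm. Two experiments.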

1321-N1 [12] = experiment: Induction of autophagy in human 1321N1 cells assessed as acidic vesicular organelle formation at 500 uM after 1 hr by acridine orange based flow cytometry in presence of 5 mM, MA; format: functional, cell-based; procedure, shortened: as §4
U-87 MG [13] = experiment: Induction of autophagy in human U87MG cells assessed as acidic vesicular organelle formation at 500 uM after 1 hr by acridine orange based flow cytometry; format: functional, cell-based; conditions: U-87MG ATCC
Procedure, shortened: (§5)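 Cells at 20,000/well in six-well plates, attached overnight. Treated with compound at 500 µM for 60 min, then stained with 3 µM acridine orange for 15 min at 37 °C in the dark. Washed in PBS, trypsinized, strained. Red fluorescence read by flow cytometry at ex/em 488/615 nm (PE-Texas Red). Vehicle ≤0.5% ethanol. One of two experiments shown.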

1321-N1 [14] = experiment: Induction of autophagy in human 1321N1 cells assessed as acidic vesicular organelle formation at 500 uM after 1 hr by acridine orange based flow cytometry; format: functional, cell-based; procedure, shortened: as §5
U-87MG ATCC = experiment: Antiproliferative activity against human U87MG cells assessed as inhibition of cell viability after 48 hrs by MTS assay in presence of 500 uM antioxidant, ascorbic acid; format: functional, cell-based
1321-N1 [15] = experiment: Antiproliferative activity against human 1321N1 cells assessed as inhibition of cell viability after 48 hrs by MTS assay in presence of 500 uM antioxidant, ascorbic acid; format: functional, cell-based
U-87 MG [16] = experiment: Induction of oxidative stress in human U87MG cells assessed as reactive oxygens species generation at 500 uM after 1 hr by H2DCFDA dye based flow cytometry in presence of 500 uM antioxidant, ascorbic acid; format: functional, cell-based; conditions: U-87MG ATCC
Procedure, shortened: (§6)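 Run as the carboxy-H2DCFDA ROS flow-cytometry assay (25 µM dye for 30 min, then compound at 500 µM for 60 min, read at ex/em 488/519 nm), with ascorbic acid 500 µM added under the same procedure and time point.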

1321-N1 [17] = experiment: Induction of oxidative stress in human 1321N1 cells assessed as reactive oxygens species generation at 500 uM after 1 hr by H2DCFDA dye based flow cytometry in presence of 500 uM antioxidant, ascorbic acid; format: functional, cell-based; procedure, shortened: as §6
U-87 MG [18] = experiment: Induction of oxidative stress in human U87MG cells assessed as increase in reactive oxygens species generation at 100 uM after 1 hr by H2DCFDA dye based flow cytometry; format: functional, cell-based; conditions: U-87MG ATCC
Procedure, shortened: (§7)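 1321N1 (DMEM, 10% FBS, 2 mM glutamine) or U87MG (EMEM, 10% FBS, glutamine, pyruvate, NEAA) cells seeded at 20,000/well and attached overnight. Loaded with 25 µM carboxy-H2DCFDA for 30 min at 37 °C in the dark, then treated for 60 min; TBHP 100 µM was the positive control, vehicle ≤0.5% ethanol/DMSO. Washed in HBSS, trypsinised, then flow cytometry at 488/519 nm.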

1321-N1 [19] = experiment: Induction of oxidative stress in human 1321N1 cells assessed as increase in reactive oxygens species generation at 100 uM after 1 hr by H2DCFDA dye based flow cytometry; format: functional, cell-based; procedure, shortened: as §7

COc1ccccc1-c1cc2ccccc2[nH]1 [2-(2'-METHOXYPHENYL)-1H-INDOLE]
Activity (U-87 MG [1]): inactive
Activity (1321-N1 [2]): inactive
IC50 [3]: Not Active
IC50 [4]: Not Active

c1ccc(-c2cc3ccccc3[nH]2)cc1 [2-PHENYL-1H-INDOLE]
Activity (U-87 MG [1]): inactive
Activity (1321-N1 [2]): inactive
inhibition of growth at 400 µM [5]: 7%
IC50 [3]: Not Active
IC50 [4]: Not Active

O=Cc1c(-c2ccccc2)[nH]c2ccccc12 [2-PHENYL-1H-INDOLE-3-CARBALDEHYDE]
IC50 [3]: Not Active
IC50 [4]: Not Active

Oc1ccccc1-c1cc2ccccc2[nH]1 [2-(2'-HYDROXYPHENYL)-1H-INDOLE]
pIC50 [6]: 4.04
pIC50 [7]: < 3.00
pIC50 [8]: 4.05
pIC50 [9]: 4.32
pIC50 [10]: 3.40
Activity (U-87 MG [11]): inactive
Activity (1321-N1 [12]): inactive
Activity (U-87 MG [13]): Active
Activity (1321-N1 [14]): Active
inhibition (U-87MG ATCC): inactive
inhibition (1321-N1 [15]): inactive
Activity (U-87 MG [16]): inactive
Activity (1321-N1 [17]): inactive
Activity (U-87 MG [1]): Active
Activity (1321-N1 [2]): Active

OCc1c[nH]c2ccccc12 [INDOLE-3-CARBINOL]
pIC50 ([3]; Homo sapiens, U-87 MG, 48 h, read-out: IC50): 3.28
pIC50 ([4]; Homo sapiens, 1321-N1, 48 h, read-out: IC50): 3.51

OCc1c(-c2ccccc2)[nH]c2ccccc12
Activity (U-87 MG [1]): Active
Activity (1321-N1 [2]): Active

CC(C)(C)OO
Activity (U-87 MG [18]): Active
Activity (1321-N1 [19]): Active
